Experimental data reported in ChEMBL document CHEMBL1148568, “Synthesis and biological evaluation of 3-ethylidene-1,3-dihydro-indol-2-ones as novel checkpoint 1 inhibitors” (Bioorg Med Chem Lett, 2006).

Legend:
[1] = molecular target: T1, Serine/threonine-protein kinase Chk1 (Homo sapiens, UniProt O14757); assay: Inhibitory activity against Chk1
T1 sequence (O14757 whole entry): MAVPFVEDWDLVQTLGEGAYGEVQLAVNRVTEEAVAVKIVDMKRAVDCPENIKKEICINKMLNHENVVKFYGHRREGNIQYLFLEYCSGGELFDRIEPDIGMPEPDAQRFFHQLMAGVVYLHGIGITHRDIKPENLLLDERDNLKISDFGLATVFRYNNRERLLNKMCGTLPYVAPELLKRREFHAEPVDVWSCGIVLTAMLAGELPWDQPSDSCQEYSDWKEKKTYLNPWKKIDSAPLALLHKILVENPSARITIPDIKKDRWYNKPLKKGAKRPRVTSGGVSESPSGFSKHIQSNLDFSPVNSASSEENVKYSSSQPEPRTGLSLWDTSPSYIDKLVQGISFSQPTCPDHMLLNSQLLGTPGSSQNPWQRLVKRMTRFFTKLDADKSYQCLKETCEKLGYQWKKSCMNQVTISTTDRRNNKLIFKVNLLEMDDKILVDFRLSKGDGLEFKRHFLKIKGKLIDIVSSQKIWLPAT

Angiopoietin-1 receptor = Angiopoietin-1 receptor (Homo sapiens, UniProt Q02763); assay: Inhibitory activity against Tie2
[2] = molecular target: Epidermal growth factor receptor (Homo sapiens, UniProt P00533); assay: Inhibitory activity against EGFR
[3] = molecular target: T2, Serine/threonine-protein kinase Sgk1 (Homo sapiens, UniProt O00141); assay: Inhibitory activity against SGK
T2 sequence (O00141 whole entry): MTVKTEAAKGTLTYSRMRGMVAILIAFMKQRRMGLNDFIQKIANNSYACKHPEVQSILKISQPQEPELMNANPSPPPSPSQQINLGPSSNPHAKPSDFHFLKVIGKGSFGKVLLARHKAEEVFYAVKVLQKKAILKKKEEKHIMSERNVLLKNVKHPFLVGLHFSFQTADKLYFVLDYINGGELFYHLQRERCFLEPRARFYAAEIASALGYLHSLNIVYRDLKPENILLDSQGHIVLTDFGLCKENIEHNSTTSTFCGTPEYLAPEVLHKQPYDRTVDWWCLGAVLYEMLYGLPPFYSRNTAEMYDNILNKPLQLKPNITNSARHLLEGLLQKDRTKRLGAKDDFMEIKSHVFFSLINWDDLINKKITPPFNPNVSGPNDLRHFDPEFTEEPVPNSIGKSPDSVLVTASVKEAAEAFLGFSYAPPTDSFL

[4] = molecular target: Serine/threonine-protein kinase Chk2 (Homo sapiens, UniProt O96017); assay: Inhibitory activity against Chk2
[5] = molecular target: Protein kinase C delta type (Homo sapiens, UniProt Q05655); assay: Inhibitory activity against PKC delta
[6] = molecular target: Cyclin-dependent kinase 1 (Homo sapiens, UniProt P06493); assay: Inhibitory activity against CDC2
[7] = molecular target: Proto-oncogene tyrosine-protein kinase Src (Homo sapiens, UniProt P12931); assay: Inhibitory activity against SRC
[8] = molecular target: Protein kinase C gamma type (Homo sapiens, UniProt P05129); assay: Inhibitory activity against PKC gamma
Casein kinase II = Casein kinase II (Homo sapiens, UniProt P19784+P67870+P68400); assay: Inhibitory activity against CK2; format: protein-complex assay
[9] = molecular target: MAP kinase-activated protein kinase 2 (Homo sapiens, UniProt P49137); assay: Inhibitory activity against MAPKAP2
HeLa [10] = assay: Antiproliferative activity against human HeLa cells by MTS assay; format: functional, cell-based
Method in brief: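 p53-deficient human cervical cancer HeLa cells were treated with the test compound alone over varying concentrations. Proliferation was read out by MTS, and the antiproliferative EC50 was determined.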

HeLa [11] = assay: Antiproliferative activity against human HeLa cells by MTS assay in the presence of doxorubicin; format: functional, cell-based

Chain of Proto-oncogene tyrosine-protein kinase Src (P12931 2-536 limits assumed): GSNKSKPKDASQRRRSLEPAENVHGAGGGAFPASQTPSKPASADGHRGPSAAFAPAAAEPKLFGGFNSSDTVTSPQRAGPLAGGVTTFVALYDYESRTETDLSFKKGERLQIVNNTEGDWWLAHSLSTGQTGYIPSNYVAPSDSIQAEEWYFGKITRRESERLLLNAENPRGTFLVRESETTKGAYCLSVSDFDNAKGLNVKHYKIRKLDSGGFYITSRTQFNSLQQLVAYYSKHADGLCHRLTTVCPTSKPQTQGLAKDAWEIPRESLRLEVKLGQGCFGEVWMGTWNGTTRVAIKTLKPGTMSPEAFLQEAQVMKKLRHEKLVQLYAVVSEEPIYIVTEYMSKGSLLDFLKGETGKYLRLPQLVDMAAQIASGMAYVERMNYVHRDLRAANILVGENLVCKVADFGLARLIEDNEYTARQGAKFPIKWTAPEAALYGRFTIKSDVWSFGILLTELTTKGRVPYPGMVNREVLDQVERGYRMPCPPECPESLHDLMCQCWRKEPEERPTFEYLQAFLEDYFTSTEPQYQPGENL
Chain of Serine/threonine-protein kinase Chk2 (O96017 whole entry): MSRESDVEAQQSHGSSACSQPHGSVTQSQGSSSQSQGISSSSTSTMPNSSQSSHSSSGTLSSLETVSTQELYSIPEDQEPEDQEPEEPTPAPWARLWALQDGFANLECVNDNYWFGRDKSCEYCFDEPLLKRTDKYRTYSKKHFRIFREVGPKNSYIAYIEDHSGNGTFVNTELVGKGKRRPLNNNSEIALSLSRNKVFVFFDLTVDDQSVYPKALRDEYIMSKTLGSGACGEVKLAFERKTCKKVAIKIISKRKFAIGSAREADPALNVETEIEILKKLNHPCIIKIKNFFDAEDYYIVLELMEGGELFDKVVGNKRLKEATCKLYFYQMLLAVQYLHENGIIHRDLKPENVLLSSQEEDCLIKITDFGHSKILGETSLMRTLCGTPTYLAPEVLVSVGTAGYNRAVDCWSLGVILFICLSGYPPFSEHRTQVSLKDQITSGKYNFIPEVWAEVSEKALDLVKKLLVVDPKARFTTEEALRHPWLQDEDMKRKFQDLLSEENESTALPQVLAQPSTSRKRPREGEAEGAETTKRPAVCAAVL
Chain of Cyclin-dependent kinase 1 (P06493 whole entry): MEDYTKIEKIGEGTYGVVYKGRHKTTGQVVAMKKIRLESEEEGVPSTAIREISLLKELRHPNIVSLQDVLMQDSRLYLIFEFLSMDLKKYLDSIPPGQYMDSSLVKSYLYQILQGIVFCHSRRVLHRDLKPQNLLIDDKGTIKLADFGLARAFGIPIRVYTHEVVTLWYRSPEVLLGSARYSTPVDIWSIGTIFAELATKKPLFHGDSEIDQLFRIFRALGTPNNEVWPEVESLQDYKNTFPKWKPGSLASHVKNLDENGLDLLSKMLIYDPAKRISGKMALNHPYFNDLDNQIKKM
Chain of Epidermal growth factor receptor (P00533 whole entry): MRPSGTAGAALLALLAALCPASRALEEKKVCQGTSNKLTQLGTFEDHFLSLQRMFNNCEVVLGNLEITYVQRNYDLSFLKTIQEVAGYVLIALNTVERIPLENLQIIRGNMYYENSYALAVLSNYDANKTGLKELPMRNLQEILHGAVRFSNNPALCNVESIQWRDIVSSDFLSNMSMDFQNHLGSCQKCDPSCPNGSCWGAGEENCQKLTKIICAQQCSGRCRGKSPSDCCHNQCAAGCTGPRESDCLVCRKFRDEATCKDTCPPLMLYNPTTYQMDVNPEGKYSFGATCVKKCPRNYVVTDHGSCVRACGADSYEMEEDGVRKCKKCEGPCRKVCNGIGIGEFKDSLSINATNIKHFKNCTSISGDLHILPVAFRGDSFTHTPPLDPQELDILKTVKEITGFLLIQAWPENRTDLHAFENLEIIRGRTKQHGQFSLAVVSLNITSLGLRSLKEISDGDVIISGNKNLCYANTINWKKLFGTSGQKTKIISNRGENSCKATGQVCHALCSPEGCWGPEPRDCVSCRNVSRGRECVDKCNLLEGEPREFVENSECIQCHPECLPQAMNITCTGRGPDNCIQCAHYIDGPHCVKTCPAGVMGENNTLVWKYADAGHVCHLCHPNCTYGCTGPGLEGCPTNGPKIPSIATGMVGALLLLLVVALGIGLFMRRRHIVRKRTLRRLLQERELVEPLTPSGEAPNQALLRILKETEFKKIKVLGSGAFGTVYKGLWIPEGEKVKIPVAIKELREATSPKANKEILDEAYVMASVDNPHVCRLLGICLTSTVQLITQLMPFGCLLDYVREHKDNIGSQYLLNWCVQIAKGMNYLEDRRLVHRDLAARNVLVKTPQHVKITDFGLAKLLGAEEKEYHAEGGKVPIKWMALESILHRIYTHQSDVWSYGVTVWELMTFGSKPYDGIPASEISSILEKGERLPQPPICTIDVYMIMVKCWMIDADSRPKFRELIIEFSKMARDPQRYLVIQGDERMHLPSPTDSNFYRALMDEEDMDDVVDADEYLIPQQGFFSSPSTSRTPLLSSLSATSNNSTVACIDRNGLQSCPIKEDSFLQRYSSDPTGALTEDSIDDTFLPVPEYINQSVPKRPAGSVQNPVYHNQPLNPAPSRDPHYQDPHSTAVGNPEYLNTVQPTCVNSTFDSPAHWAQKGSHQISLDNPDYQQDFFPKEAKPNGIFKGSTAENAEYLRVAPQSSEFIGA
Chain of Protein kinase C delta type (Q05655 whole entry): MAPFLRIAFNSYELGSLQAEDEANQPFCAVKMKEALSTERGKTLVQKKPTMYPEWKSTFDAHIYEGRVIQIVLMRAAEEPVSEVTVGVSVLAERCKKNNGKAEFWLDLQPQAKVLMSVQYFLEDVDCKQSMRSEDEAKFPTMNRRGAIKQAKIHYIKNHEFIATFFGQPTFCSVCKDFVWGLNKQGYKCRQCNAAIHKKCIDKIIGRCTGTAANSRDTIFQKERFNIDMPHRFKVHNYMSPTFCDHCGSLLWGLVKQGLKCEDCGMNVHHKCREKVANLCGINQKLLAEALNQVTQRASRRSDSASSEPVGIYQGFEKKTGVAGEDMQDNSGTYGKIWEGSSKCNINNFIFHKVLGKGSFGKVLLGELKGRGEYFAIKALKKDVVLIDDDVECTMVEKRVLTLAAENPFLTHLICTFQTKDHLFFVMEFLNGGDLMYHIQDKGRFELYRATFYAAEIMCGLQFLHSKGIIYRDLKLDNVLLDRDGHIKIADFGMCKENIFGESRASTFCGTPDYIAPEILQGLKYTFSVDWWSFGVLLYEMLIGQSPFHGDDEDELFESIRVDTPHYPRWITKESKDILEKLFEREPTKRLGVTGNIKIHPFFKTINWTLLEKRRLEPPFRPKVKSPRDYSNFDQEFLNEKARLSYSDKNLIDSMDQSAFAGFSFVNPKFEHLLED
Chain of Angiopoietin-1 receptor (Q02763 whole entry): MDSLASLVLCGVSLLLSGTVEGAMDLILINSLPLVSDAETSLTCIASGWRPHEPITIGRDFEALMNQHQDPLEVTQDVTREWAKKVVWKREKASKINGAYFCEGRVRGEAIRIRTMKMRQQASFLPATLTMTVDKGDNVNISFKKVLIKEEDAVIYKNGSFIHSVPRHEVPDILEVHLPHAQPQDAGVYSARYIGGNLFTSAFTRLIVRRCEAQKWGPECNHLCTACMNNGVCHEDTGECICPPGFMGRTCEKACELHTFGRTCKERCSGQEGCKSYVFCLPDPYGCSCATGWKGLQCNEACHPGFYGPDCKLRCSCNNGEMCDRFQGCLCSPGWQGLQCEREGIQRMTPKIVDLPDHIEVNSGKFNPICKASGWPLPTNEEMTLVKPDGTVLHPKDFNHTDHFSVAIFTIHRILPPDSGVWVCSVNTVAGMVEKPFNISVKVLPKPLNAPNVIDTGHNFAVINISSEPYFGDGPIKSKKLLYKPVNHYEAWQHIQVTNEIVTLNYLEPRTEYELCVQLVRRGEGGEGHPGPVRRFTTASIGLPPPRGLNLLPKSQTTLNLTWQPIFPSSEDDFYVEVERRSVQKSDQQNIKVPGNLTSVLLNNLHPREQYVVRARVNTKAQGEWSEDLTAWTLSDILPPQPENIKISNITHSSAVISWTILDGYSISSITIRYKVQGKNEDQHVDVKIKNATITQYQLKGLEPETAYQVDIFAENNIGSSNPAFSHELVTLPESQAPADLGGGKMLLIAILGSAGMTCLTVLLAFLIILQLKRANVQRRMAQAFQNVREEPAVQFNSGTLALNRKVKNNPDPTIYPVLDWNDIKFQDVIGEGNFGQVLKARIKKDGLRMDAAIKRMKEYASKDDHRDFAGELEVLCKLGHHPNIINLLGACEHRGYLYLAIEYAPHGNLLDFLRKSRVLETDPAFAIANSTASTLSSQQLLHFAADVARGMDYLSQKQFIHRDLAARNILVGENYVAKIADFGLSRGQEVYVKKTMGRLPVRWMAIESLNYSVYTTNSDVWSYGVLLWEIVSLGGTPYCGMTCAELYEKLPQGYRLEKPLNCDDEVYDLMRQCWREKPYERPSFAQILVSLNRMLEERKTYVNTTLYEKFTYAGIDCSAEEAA
Chain of MAP kinase-activated protein kinase 2 (P49137 whole entry): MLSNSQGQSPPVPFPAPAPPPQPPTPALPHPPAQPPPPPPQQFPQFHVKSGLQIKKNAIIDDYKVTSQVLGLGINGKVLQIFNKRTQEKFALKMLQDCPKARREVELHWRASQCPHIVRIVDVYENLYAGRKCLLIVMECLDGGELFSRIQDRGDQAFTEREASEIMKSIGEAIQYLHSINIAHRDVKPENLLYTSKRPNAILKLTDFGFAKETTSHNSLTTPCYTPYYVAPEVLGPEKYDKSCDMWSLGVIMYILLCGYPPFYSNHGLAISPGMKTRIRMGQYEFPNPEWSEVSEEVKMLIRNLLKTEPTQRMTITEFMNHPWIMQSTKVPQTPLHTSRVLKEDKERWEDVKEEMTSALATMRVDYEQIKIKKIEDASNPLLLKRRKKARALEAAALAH

**Q.** How did the IC50 [1] turn out when `COc1cc(-c2ccc3c(c2)NC(=O)/C3=C\c2c[nH]c3ccccc23)ccc1O` was run?
**A.** 92 nM

**Q.** What does the source list for `COc1cc(-c2ccc3c(c2)NC(=O)/C3=C\c2ncc[nH]2)ccc1O`?
**A.** IC50 (Angiopoietin-1 receptor): 23.3 µM; IC50 [2]: > 50 µM; IC50 [3]: 1.5 µM; IC50 [4]: 14.6 µM; IC50 [5]: > 50 µM; IC50 [6]: 251 nM; IC50 [7]: > 50 µM; IC50 [1]: 18 nM; IC50 [8]: > 50 µM

**Q.** Which IC50 [1] does the source give for `O=C1Nc2cc(-c3ccc(OC(F)(F)F)cc3)ccc2/C1=C/c1cc[nH]c1` here?
**A.** > 10000 nM

**Q.** `COc1cc(-c2ccc3c(c2)NC(=O)/C3=C\c2[nH]c(C)c(CCO)c2C)ccc1O` was tested. Which IC50 [1] did it give?
**A.** 47 nM

**Q.** How did the IC50 [1] turn out when `O=C1Nc2cc(-c3ccc(O)cc3)ccc2/C1=C/c1cc[nH]c1` was run?
**A.** 29 nM

**Q.** For `COc1cc(-c2ccc3c(c2)NC(=O)/C3=C\c2cc[nH]c2)ccc1O`, which IC50 [1] is on record?
**A.** 25 nM

**Q.** `COc1cc(-c2ccc3c(c2)/C(=C/c2c[nH]c4c(C)cccc24)C(=O)N3)ccc1O` was tested. Which IC50 [1] did it give?
**A.** 3460 nM

**Q.** Which IC50 [1] does the source give for `COc1cc(-c2ccc3c(c2)NC(=O)/C3=C\c2[nH]c(C)cc2-c2ccccc2)ccc1O` here?
**A.** > 10000 nM

**Q.** For `O=C1Nc2cc(-c3ccc(F)c(F)c3)ccc2/C1=C/c1cc[nH]c1`, which IC50 [1] is on record?
**A.** > 10000 nM

**Q.** Which IC50 [1] does the source give for `COc1cc(-c2ccc3c(c2)/C(=C/c2ccc[nH]2)C(=O)N3)ccc1O` here?
**A.** 2840 nM

**Q.** For `COC(=O)CCc1c(C)[nH]c(/C=C2\C(=O)Nc3cc(-c4ccc(O)c(OC)c4)ccc32)c1C`, which IC50 [1] is on record?
**A.** 75 nM

**Q.** How did the IC50 [1] turn out when `COc1cc(-c2ccc3c(c2)NC(=O)/C3=C\c2cccc(OC)c2OC)ccc1O` was run?
**A.** > 50000 nM

**Q.** With `COc1cc(-c2ccc3c(c2)NC(=O)/C3=C\c2c[nH]c3nc(C#N)ccc23)ccc1O` as the molecule, how does the IC50 [1] read?
**A.** 445 nM

**Q.** With `Nc1ccc(-c2ccc3c(c2)NC(=O)/C3=C\c2cc[nH]c2)cc1` as the molecule, how does the IC50 [1] read?
**A.** 1030 nM

**Q.** How did the IC50 (Casein kinase II) turn out when `COc1cc(-c2ccc3c(c2)NC(=O)/C3=C\c2ccc[nH]2)ccc1O` was run?
**A.** > 50 µM

**Q.** What about the IC50 (Angiopoietin-1 receptor) of the same molecule?
**A.** > 50 µM

**Q.** And the IC50 [2]?
**A.** > 50 µM

**Q.** What about the IC50 [9] of the same molecule?
**A.** > 50 µM

**Q.** What about the IC50 [3] of the same molecule?
**A.** > 50 µM

**Q.** What about the IC50 [4] of the same molecule?
**A.** 21.7 µM

**Q.** And the IC50 [5]?
**A.** > 50 µM

**Q.** What about the IC50 [6] of the same molecule?
**A.** > 50000 nM

**Q.** And the IC50 [7]?
**A.** > 50 µM

**Q.** What about the IC50 [8] of the same molecule?
**A.** > 50 µM

**Q.** How did the IC50 [1] turn out when `COc1cc(-c2ccc3c(c2)NC(=O)/C3=C\c2c[nH]c3c(C)cccc23)ccc1O` was run?
**A.** 1310 nM

**Q.** How did the IC50 [1] turn out when `COc1cc(-c2ccc3c(c2)NC(=O)/C3=C\c2cc[nH]c2)cc(OC)c1OC` was run?
**A.** > 10000 nM

**Q.** With `COc1cc(-c2ccc3c(c2)NC(=O)/C3=C\c2[nH]c(C)c(CN(C)C)c2C(C)C)ccc1O` as the molecule, how does the IC50 [1] read?
**A.** 1280 nM

**Q.** With `COc1cc(-c2ccc3c(c2)NC(=O)/C3=C\c2[nH]c(C)cc2C(C)C)ccc1O` as the molecule, how does the IC50 [1] read?
**A.** 3460 nM

**Q.** `Cc1ccc(-c2ccc3c(c2)NC(=O)/C3=C\c2cc[nH]c2)cc1` was tested. Which IC50 [1] did it give?
**A.** > 10000 nM

**Q.** `COc1cc(-c2ccc3c(c2)/C(=C/c2c[nH]c4ccccc24)C(=O)N3)ccc1O` was tested. Which IC50 [1] did it give?
**A.** > 50000 nM

**Q.** How did the IC50 [1] turn out when `COc1cc(-c2ccc3c(c2)/C(=C/c2cccc(OC)c2OC)C(=O)N3)ccc1O` was run?
**A.** > 50000 nM

**Q.** With `COc1cc(-c2ccc3c(c2)NC(=O)/C3=C\c2[nH]c(C)cc2C)ccc1O` as the molecule, how does the IC50 [1] read?
**A.** 120 nM

**Q.** With `COc1cc(O)ccc1-c1ccc2c(c1)NC(=O)/C2=C\c1cc[nH]c1` as the molecule, how does the IC50 [1] read?
**A.** 10 nM

**Q.** With `COc1cc(-c2ccc3c(c2)NC(=O)/C3=C\c2c[nH]c3ncccc23)ccc1O` as the molecule, how does the IC50 (Casein kinase II) read?
**A.** 41.7 µM

**Q.** What about the IC50 [9] of the same molecule?
**A.** > 50 µM

**Q.** And the IC50 [3]?
**A.** > 50 µM

**Q.** What about the IC50 [4] of the same molecule?
**A.** 22.7 µM

**Q.** And the IC50 [6]?
**A.** 454 nM

**Q.** What about the EC50 (HeLa [10]) of the same molecule?
**A.** 10 nM

**Q.** What about the IC50 [7] of the same molecule?
**A.** 2.38 µM

**Q.** And the IC50 [1]?
**A.** 4 nM

**Q.** What about the EC50 (HeLa [11]) of the same molecule?
**A.** 180 nM

**Q.** Which IC50 [1] does the source give for `COc1cc(-c2ccc3c(c2)NC(=O)/C3=C\C2CCCN2)ccc1O` (stereo unspecified) here?
**A.** 3970 nM
